Legend:
[1] = molecular target: Glutamate receptor ionotropic kainate 1 (Homo sapiens) (UniProt P39086); test: Antagonist activity at human recombinant GluR5 expressed in HEK cells coexpressing aequorine assessed as inhibition of glutamate-induced Ca2+ influx at 10 uM by luminescence reporter assay relative to control; conditions: HEK293
[2] = molecular target: Glutamate receptor ionotropic kainate 2 (Homo sapiens) (UniProt Q13002); test: Antagonist activity at human recombinant GluR6 expressed in HEK cells coexpressing aequorine assessed as inhibition of glutamate-induced Ca2+ influx at 10 uM by luminescence reporter assay relative to control; conditions: HEK293
Glutamate receptor ionotropic kainate 2 (Homo sapiens), sequence (Q13002 whole entry, looked up): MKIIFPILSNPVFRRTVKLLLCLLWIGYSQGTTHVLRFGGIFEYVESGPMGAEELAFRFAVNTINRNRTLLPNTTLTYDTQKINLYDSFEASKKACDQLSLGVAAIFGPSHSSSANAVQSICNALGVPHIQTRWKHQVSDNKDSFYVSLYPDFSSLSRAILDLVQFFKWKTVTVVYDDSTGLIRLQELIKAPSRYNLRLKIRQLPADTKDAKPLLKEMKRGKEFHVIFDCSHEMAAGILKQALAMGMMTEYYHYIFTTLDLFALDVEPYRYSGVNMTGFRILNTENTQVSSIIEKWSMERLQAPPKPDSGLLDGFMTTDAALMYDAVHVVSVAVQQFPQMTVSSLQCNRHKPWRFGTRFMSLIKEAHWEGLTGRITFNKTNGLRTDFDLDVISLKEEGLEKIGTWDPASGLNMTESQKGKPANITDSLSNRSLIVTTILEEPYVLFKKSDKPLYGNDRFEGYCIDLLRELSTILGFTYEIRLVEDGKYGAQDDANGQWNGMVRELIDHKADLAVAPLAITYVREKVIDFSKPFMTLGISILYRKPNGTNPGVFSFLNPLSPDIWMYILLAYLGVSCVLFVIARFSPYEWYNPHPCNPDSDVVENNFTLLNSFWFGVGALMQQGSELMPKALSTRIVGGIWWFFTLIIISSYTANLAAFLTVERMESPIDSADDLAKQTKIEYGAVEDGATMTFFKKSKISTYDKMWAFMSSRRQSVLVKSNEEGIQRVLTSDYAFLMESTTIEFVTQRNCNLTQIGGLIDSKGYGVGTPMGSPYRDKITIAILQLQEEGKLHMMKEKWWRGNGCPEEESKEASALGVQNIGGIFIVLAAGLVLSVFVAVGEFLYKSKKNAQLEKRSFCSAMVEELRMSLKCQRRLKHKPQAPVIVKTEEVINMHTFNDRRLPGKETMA

[3] = Cytotoxicity against monkey COS7 cells at 0.1 to 10 uM after 24 hrs by MTT assay; conditions: chlorocebus aethiops, cos-7, 24 h
[4] = Cytotoxicity against monkey COS7 cells at 100 uM after 24 hrs by MTT assay; conditions: chlorocebus aethiops, cos-7, 24 h
[5] = system: N2a; test: Cytotoxicity against mouse N2A cells at 100 uM after 24 hrs by MTT assay; format: cell-based
In short: (§1)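 Cell viability was measured by MTT in N2A neuroblastoma and COS7 monkey kidney cells after 24 h compound incubation. Formazan was released with lysis buffer and absorbance was read at 590 nm.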

[6] = system: N2a; test: Cytotoxicity against mouse N2A cells at 0.1 to 10 uM after 24 hrs by MTT assay; format: cell-based
In short: as §1

[7] = molecular target: Glutamate receptor ionotropic kainate 1 (Homo sapiens) (UniProt P39086); test: Antagonist activity at human recombinant GluR5 expressed in HEK cells coexpressing aequorine assessed as inhibition of glutamate-induced Ca2+ influx at 100 uM by luminescence reporter assay relative to control; conditions: HEK293
[8] = molecular target: Glutamate receptor ionotropic kainate 2 (Homo sapiens) (UniProt Q13002); test: Antagonist activity at human recombinant GluR6 expressed in HEK cells coexpressing aequorine assessed as inhibition of glutamate-induced Ca2+ influx at 100 uM by luminescence reporter assay relative to control; conditions: HEK293

Glutamate receptor ionotropic kainate 1 (Homo sapiens), sequence (P39086 whole entry, looked up): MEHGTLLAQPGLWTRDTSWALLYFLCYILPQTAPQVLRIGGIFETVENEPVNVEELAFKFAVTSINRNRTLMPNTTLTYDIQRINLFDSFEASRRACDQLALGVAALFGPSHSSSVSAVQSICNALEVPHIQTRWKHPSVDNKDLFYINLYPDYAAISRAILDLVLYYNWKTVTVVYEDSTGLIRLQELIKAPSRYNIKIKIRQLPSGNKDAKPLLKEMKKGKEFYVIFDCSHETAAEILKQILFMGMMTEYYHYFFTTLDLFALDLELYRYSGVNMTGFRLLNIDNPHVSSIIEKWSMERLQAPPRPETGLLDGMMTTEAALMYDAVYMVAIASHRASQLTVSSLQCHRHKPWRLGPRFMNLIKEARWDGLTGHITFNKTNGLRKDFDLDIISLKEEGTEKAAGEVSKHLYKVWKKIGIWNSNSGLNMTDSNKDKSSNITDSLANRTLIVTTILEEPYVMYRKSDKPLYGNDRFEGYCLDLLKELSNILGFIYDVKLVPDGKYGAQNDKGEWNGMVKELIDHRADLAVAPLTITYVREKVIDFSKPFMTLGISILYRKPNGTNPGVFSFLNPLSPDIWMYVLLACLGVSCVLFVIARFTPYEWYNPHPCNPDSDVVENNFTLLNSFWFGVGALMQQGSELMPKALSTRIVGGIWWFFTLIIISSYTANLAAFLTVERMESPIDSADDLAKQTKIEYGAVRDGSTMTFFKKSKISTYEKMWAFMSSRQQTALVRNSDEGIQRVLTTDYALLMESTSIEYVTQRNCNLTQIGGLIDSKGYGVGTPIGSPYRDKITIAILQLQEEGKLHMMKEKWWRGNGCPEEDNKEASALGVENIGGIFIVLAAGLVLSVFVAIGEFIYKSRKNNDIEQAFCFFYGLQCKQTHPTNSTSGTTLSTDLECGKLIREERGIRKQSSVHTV

Row | SMILES | inhibition [1] [%] | inhibition [2] [%] | other results
1 | CCOC(=O)c1c(N=NC#N)sc(-c2ccccc2)c1C | 7 |  | 
2 | CCn1c(=O)[nH]c2sc(-c3ccccc3)c(C)c2c1=O | 11.8 | 9.5 | 
3 | CCOC(=O)c1c(N)sc(-c2ccccc2)c1C | 12 |  | Activity [3]: Non-toxic; Activity [4]: Toxic; Activity [5]: Toxic; Activity [6]: Non-toxic
4 | CCOC(=O)C(=O)Nc1sc(-c2ccccc2)c(C)c1C(=O)OCC | 4 | 10 | 
5 | CCNC(=S)Nc1sc(-c2ccccc2)c(C)c1C(=O)OCC | 7 | -6.5 | 
6 | CCOC(=O)c1c(N)sc2c1CCCC2 | 7 | 11 | 
7 | CCOC(=O)c1c(N=NN2CCOCC2)sc(-c2ccccc2)c1C | 4 |  | 
8 | Cc1c(-c2ccccc2)sc2[nH]c(=S)[nH]c(=O)c12 | 10 | -2 | 
9 | CCOC(=O)Nc1sc(-c2ccccc2)c(C)c1C(=O)O | 12 | 7 | 
10 | CCOC(=O)Nc1cc(C)c(-c2ccccc2)s1 | 1 | 18 | 
11 | CCOC(=O)Nc1sc(-c2ccccc2)c(C)c1C(N)=O | 19 | 12 | 
12 | Cc1c(-c2ccccc2)sc(N)c1C#N | 17 |  | 
13 | CCn1c(=O)[nH]c2sc3c(c2c1=O)CCCC3 | 6 | 7.1 | 
14 | CCSc1nc2sc(-c3ccccc3)c(C)c2c(=O)[nH]1 | 1 | 0 | 
15 | CCOC(=O)c1c(NC(=O)c2ccccc2)sc(-c2ccccc2)c1C | -3 | 5 | 
16 | CCOC(=O)c1c(NC(C)=O)sc(-c2ccccc2)c1C | 3 | 4 | 
17 | NC(=O)c1c(N)sc2c1CCCC2 | 4 | 13 | 
18 | CCOC(=O)c1c(NC(=O)CNCc2ccccc2)sc(-c2ccccc2)c1C | 25 | 4 | 
19 | CCOC(=O)Nc1sc2c(c1C(N)=O)CCCC2 | 14 | 17 | 
20 | CCSc1nc2sc3c(c2c(=O)[nH]1)CCCC3 | 8 | 4 | 
21 | CCOC(=O)c1c(N)sc(-c2ccc(F)cc2)c1C | 0 |  | 
22 | COC(=O)c1c(N)sc(-c2ccccc2)c1C |  |  | Activity [3]: Non-toxic; Activity [4]: Non-toxic; Activity [6]: Non-toxic

Row | SMILES | inhibition [1] [%] | inhibition [2] [%] | other results
23 | CCOC(=O)c1c(NC(=O)C(F)(F)F)sc(-c2ccccc2)c1C | 18 | 20 | 
24 | CCOC(=O)c1c(N)sc(-c2ccc(OC)cc2)c1C | 1 |  | 
25 | CCOC(=O)c1c(-n2cccc2)sc(-c2ccccc2)c1C | -1 | 2 | 
26 | CCOC(=O)c1cc(-c2ccccc2)sc1N |  | -1 | inhibition [7]: 25%
27 | CCOC(=O)c1c(NC(=O)CN2CCOCC2)sc(-c2ccccc2)c1C | 14 | 9 | 
28 | Oc1nc(S)nc2sc3c(c12)CCCC3 | 17 | 0 | 
29 | CCOC(=O)c1c(N)sc(-c2ccccc2Cl)c1C | 10 |  | 
30 | Cc1c(-c2ccccc2)sc(N)c1C(N)=O |  |  | inhibition [7]: 2%; inhibition [8]: 3%
31 | CCOC(=O)c1c(N)sc(-c2ccccc2)c1-c1ccccc1 | 13 |  | Activity [3]: Non-toxic; Activity [5]: Toxic; Activity [6]: Non-toxic
32 | Cc1c(-c2ccccc2)sc(N)c1C(=O)OC(C)(C)C | 4 |  | 
33 | CCCOC(=O)c1c(N)sc(-c2ccccc2)c1C | 5 |  | Activity [3]: Non-toxic; Activity [4]: Toxic; Activity [5]: Toxic; Activity [6]: Non-toxic
34 | CCNC(=O)Nc1sc2c(c1C(N)=O)CCCC2 | 0.1 | 12 | 
35 | CCNC(=O)Nc1sc(-c2ccccc2)c(C)c1C(N)=O | 5.8 | 17 | 
36 | CCOC(=O)c1c(N=C=S)sc(-c2ccccc2)c1C | 0 |  | Activity [3]: Non-toxic; Activity [4]: Toxic; Activity [5]: Toxic; Activity [6]: Non-toxic
37 | CCNC(=O)Nc1sc(-c2ccccc2)c(C)c1C(=O)OCC | 0.5 | 9 | 
38 | Cc1c(-c2ccccc2)sc(N)c1C(=O)c1ccccc1 | 17 |  | 
39 | CCOC(=O)c1c(Cl)sc(-c2ccccc2)c1C | 0 |  | 
40 | Cc1c(-c2ccccc2)sc(N)c1C(=O)O |  | 44 | inhibition [7]: 20%
41 | CCOC(=O)c1c(N=NN(C)C)sc(-c2ccccc2)c1C | 10 |  | 
42 | CCNC(=O)c1c(N)sc(-c2ccccc2)c1C | 9 | 4 | 
43 | CCOC(=O)c1c(NC)sc(-c2ccccc2)c1C | 4.5 | 19 | 
